# High-throughput results (PubChem)
# Rpn11 inh – inhibitors of human proteasome Rpn11; human 26S proteasome, Ub4-pepOG fluorescence polarization; 20S core pre-blocked with epoxomicin; inhibition, % at 20 µM; 0.59% of 360,000 active; AID 588493;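 active = inhibition at 20 µM, scaled to each plate's controls, above about 33%, limit read from the data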
# HNF4A DNA FP – change in binding of human HNF4 alpha to DNA. 0.3% of 360,000 active. AID 1224865. activity change, % at 10 µM. P41235. HNF4a-FITC DNA binding, fluorescence polarization, 1 h; in the data active = activity change above about 30%, passing the limit was not always enough
# Target sequence (P41235 whole entry, looked up): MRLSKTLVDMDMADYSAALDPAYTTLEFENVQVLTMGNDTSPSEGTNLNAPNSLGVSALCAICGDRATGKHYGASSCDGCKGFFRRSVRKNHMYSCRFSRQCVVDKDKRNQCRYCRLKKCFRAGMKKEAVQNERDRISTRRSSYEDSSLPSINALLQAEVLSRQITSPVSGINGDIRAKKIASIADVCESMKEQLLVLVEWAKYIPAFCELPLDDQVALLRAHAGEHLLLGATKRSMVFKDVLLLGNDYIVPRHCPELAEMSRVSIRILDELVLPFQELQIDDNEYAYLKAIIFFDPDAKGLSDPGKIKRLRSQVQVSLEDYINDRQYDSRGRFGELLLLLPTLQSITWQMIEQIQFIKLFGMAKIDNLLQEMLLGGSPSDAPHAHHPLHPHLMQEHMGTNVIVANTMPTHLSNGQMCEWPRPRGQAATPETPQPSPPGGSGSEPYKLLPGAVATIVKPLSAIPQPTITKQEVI
# TPT1 inh – C. albicans TPT1 enzyme inhibition; inhibition, % at 5 µM; AID 1962; recombinant caTPT1, FP RNA substrate dephosphorylation; 0.81% of 300,000 active;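 active = inhibition above the mean of all tested compounds plus 3 SD, set per screening campaign, cut at about 24% in these data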;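 note: plate controls were DMSO alone for no effect and ferristatin control at 100 nM for full effect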
# CSN inh – blocks human CSN-mediated cullin deneddylation; inhibition, % at 12.5 µM; Purified CSN, SCF-Nedd8-OG deneddylation, fluorescence polarization; 0.38% of 360,000 active; Q92905;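 active = pattern-corrected inhibition above about 35%, with an unprinted fluorescence ratio check between 0.5 and 1.5, limit read from the data, passing the limit was not always enough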;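 note: 0% = enzyme with substrate and 100% = substrate without enzyme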
#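 Material: human Csn5 produced in HEK293T cells; Input: enzyme 0.24 nM; Reagent: SCFSkp2-Nedd8OG substrate at 10 nM final; Dosing: 12.5 µM compound; Incubation: 90 min reaction at room temperature; Detection: fluorescence polarization of the substrate; Evaluation: % inhibition of substrate cleavage by Csn5; Control set: substrate-only high control, full reaction low control.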
# NadD inh – blocks S. aureus nicotinate mononucleotide adenylyltransferase; purified NadD enzyme, colorimetric absorbance read-out; inhibition, % at 20 µM; 0.78% of 360,000 active; AID 602399; in the data active = inhibition above about 26%
# PP1 counter – blocks human PP1-alpha phosphatase, a PP5 counter-screen; P62136; purified PP1alpha, OMFP fluorescence; inhibition, % at 6.7 µM; 0.9% of 320,000 active; AID 2235;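 active = inhibition above the mean inhibition of all tested compounds plus 3 SD, computed separately for each screening campaign, cut at about 15% in these data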
# * marks the source's active call; other numbers are inactive results; . = not tested or not shown. Sampled rows, rich in hits. Any-hit rate of the full collection: about 2.7%.
SMILES,Rpn11 inh,HNF4A DNA FP,TPT1 inh,CSN inh,NadD inh,PP1 counter
Cc1ccc(S(=O)(=O)N(CC(=O)NCC2CCCO2)Cc2ccc(F)cc2)cc1 (centres undefined),6.3,-0.6,-1.2,-2.7,-0.2,15.3*
O=C(CN1C(=O)/C(=C\c2ccco2)SC1=S)Nc1ccc(O)cc1C(=O)O,.,-37.3,11.2,69.6*,2.4,1.3
Cc1ccc(-n2c(C)cc(C3=NNC(=NC4CC4)SC3)c2C)cc1C,10.3,0.8,0.2,-0.9,9.5,15.6*
O=C(O)COc1ccc(/C=C2/SC(=S)N(Cc3ccccc3)C2=O)cc1,23.8,7.4,13.0,18.5,7.6,15.2*
O=C(Nc1nc(-c2ccccn2)cs1)c1ccco1,11.0,-3.7,4.0,-9.2,1.2,15.8*
OC[C@@H]1CN(Cc2ccc(F)cc2)C[C@H](n2cnc3c(NCc4ccc(F)cc4)ncnc32)O1,-2.3,-1.0,.,3.8,-0.9,.
C#CCOCCOCCOCCNc1nc(N2CCN(C(=O)[C@H](CCCCN)n3cc([C@@H](N)C(C)CC)nn3)CC2)nc(N2CCN(C(=O)[C@H](CCCCN)n3cc([C@@H](N)CO)nn3)CC2)n1 (some centres undefined),.,.,-0.5,.,.,14.3
CC[C@]12c3[nH]c4ccc(Cl)cc4c3CCN1C(=O)[C@@H](CC(=O)NCCN1CCOCC1)C[C@@H]2C(=O)N1CCN(C(=O)c2ccco2)CC1,0.8,-1.5,.,95.5*,-2.9,.
COC(=O)c1cc(S(=O)(=O)N2c3ccccc3CC2C)cn1C (centres undefined),-0.7,1.8,0.4,37.8*,-7.8,2.5
O=C(COC(=O)c1ccc(O)cc1)Nc1cc(S(=O)(=O)N2CCCCCC2)ccc1Cl,-2.7,2.9,.,-4.0,-13.1,.
CC1=C(CC(=O)O)c2cc(F)ccc2/C1=C/c1ccc(S(C)=O)cc1 (centres undefined),-9.0,1.4,-2.2,-0.5,-4.9,1.0
O=C(O)CSc1nc2sc3c(c2c(=O)n1Cc1ccccc1)CCCCC3,-18.8,-4.7,1.1,-0.1,3.6,6.3
O=C(/C=C1\NC2(CCCC2)Cc2ccccc21)C(=O)N/N=C/c1ccc(O)c(O)c1,15.9,-6.2,2.9,2.7,37.8*,1.7
CN(C)C(CNC(=O)c1c(F)cccc1Cl)c1ccco1 (centres undefined),9.0,-0.9,3.8,3.0,6.2,-0.8
Cn1c(N)c(Sc2ccccc2[N+](=O)[O-])c(=O)n(C)c1=O,-3.8,-0.8,-3.1,-0.5,-4.8,-2.4
CC(=O)Nc1sc2c(c1C(N)=O)CCN(Cc1ccccc1)C2,-3.1,1.1,1.9,5.0,-0.1,-4.8
CC(=O)c1cccc(NC(=O)C2(C)Cc3c(-c4ccccc4)ccnc3O2)c1 (centres undefined),-1.1,-0.1,.,-3.7,-7.9,.
O=C(CN1CCN(c2ccccc2O)CC1)Nc1ccc2c(c1)OCCCO2,4.6,3.1,.,-6.2,-0.5,3.4
Oc1ccc(C23CC4CC(CC(C4)C2)C3)cc1O,-2.5,1.1,-3.4,5.0,34.8*,-2.1
COc1ccc(/C=N\NC(=O)c2ccc([N+](=O)[O-])c(C)c2)cc1COc1ccccc1C(N)=O,20.7,11.3,-5.0,35.0*,18.9,6.5
Cc1cc(C2=NNC(=Nc3ccccc3)SC2)c(C)n1C,5.8,-2.8,0.9,5.7,17.7,16.3*
COCc1cc(C)nc(N/N=C/c2ccc(-c3ccc(C(=O)O)c(Cl)c3)o2)c1C#N,.,.,-5.2,.,.,-2.8
Cc1c2c(cc3c1[nH]c1ccccc13)C=NCC2,.,63.5*,.,65.0*,-1.8,.
CCCCNC(=O)c1nc(C2CCN(S(=O)(=O)c3ccc(F)c(F)c3)CC2)oc1-c1ccccc1,-9.4,-0.8,.,3.9,-4.1,.
O=C(/C=C/c1cn(-c2ccccc2)nc1-c1cccnc1)N1CCCC1,-0.6,-0.2,.,3.8,6.2,.
SMILES,Rpn11 inh,HNF4A DNA FP,TPT1 inh,CSN inh,NadD inh,PP1 counter
CCCc1cc(C(=O)N2CCC(n3nccc3NC(=O)c3ccc(OC)cc3)CC2)no1,-3.9,8.9,0.7,0.8,-4.2,-2.5
Cc1ccc(Cn2c(C3CCCN3c3nc(-c4ccc(F)cc4)cs3)nc3cc(C(F)(F)F)ccc32)cc1 (centres undefined),13.6,1.2,2.0,1.9,8.0,1.8
Cc1cccn2cc(-c3ccc(NC(=O)Cc4ccccc4)cc3)nc12,26.6,40.1*,4.0,13.0,-2.2,0.5
COc1ccccc1C(=O)NCCC(=O)N1CCN(S(=O)(=O)c2ccccc2C(F)(F)F)CC1,-10.0,-3.3,.,3.6,-5.7,.
Cc1ccccc1NC(=O)CSc1ccsc1[N+](=O)[O-],-11.8,-36.1,2.9,35.0*,1.3,-1.3
Cc1ccc(-c2ccc(/C=C3\C(=O)ON=C3c3ccccc3)o2)c([N+](=O)[O-])c1,-0.2,-3.1,-1.4,18.6,18.4,17.0*
O=C(C1CC=CCC1)N1CCN(S(=O)(=O)c2ccc(F)cc2)CC1 (centres undefined),1.5,-3.8,.,0.9,3.9,.
C[C@H]1CN([C@@H](C)CO)C(=O)c2cc(-c3ccccc3F)cnc2O[C@@H]1CN(C)C(=O)NC1CCCCC1,-9.9,1.8,.,-1.7,-3.1,.
Cc1cc(N/N=C/c2ccc(N(C)C)cc2)nc(NCc2ccccc2)n1,-3.7,-0.1,-1.1,-5.4,8.3,16.3*
COc1ccc(NC(=O)/C(=C\c2ccncc2)NC(=O)c2ccccc2)cc1,3.5,-2.9,-1.1,49.5*,-6.0,4.8
Cc1cc([N+](=O)[O-])cc(C)c1OCC(=O)N/N=C/c1ccc(OC(=O)c2ccccc2Br)cc1,-5.1,0.4,2.5,2.5,10.2,15.7*
CCN(CC(=O)Nc1c(F)cccc1F)C(=O)c1ccc2c(c1)OCO2,-6.0,-0.8,.,-4.7,9.2,-6.0
CC1(C)CC(=O)C2=C(C1)N(c1ccc(F)cc1)C(N)=C(C#N)C2c1cccs1 (centres undefined),19.0,6.4,1.2,6.6,-2.7,2.4
COc1ccc(OCCCC(=O)N(C)CC(=O)Nc2ccccc2Cl)cc1,1.9,2.6,-0.3,1.7,-6.7,-4.7
O=C(CNC(=O)c1ccc([N+](=O)[O-])cc1)N/N=C\c1ccc(OC(=O)c2ccccc2)cc1,-6.1,-5.5,-3.7,13.8,22.2,16.0*
CCOC(=O)Cc1cc(=O)n2[nH]c(C)c(-c3ccc(OC)cc3)c2n1,6.7,1.5,-0.2,1.1,5.1,13.1
CCN(CC)C(=O)CSc1nc2ccccc2c(=O)n1-c1cccc(OC)c1,7.7,-0.7,-0.6,-0.9,-0.9,-1.1
